# Data taken from PubChem BioAssay.
# The other results are listed elsewhere or left out. Unmarked numbers belong to inactive results. The source made the active and inactive calls.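 Rule for the calls: active = mean inhibition across replicates above the hit cutoff set in the primary screen (cut at about 30% in these data); inactive = the rest.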
# Target: (Lyso)-N-acylphosphatidylethanolamine lipase (Mus musculus) (UniProt Q8VD66)
# Test: mouse ABHD4 hydrolase blockers, triplicate – biochemical, fluorescence polarization, confirmation (AID 720658)
# Settings: purified mABHD4, FP-Rh probe fluorescence polarization; at 8.92 µM; active compounds read high
# In short: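 Test system: wild-type mouse ABHD4. Medium: HEPES-saline buffer with 0.01% Pluronic F-127. Doses: single nominal compound dose 8.92 µM, 0.89% DMSO final. Timing: pre-incubation 45 min, probe exposure 60 min, 25 °C. Technique: FP readout, ex 525 nm, em 598 nm. Control set: S159A mutant ABHD4 plus DMSO as 100%, wild-type plus DMSO 0%.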
# Chain of (Lyso)-N-acylphosphatidylethanolamine lipase (Mus musculus) (Q8VD66 whole entry, looked up): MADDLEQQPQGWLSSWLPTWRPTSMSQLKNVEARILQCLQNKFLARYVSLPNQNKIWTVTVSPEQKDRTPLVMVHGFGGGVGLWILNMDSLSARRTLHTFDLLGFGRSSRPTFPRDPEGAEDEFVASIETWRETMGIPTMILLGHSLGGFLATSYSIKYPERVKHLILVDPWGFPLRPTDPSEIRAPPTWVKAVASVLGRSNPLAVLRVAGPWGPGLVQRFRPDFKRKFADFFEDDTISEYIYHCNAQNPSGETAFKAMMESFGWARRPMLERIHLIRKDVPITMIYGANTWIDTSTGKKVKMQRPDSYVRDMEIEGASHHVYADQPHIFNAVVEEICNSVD
row,Structure (SMILES),inhibition
1,CCOc1ccc2nc(Nc3nc4ccc(NC(C)=O)cc4s3)sc2c1,30.9% (active)
2,COC(=O)c1oc2ccc(Br)cc2c1NC(C)=O,-0.79%
3,Cc1cccc(-n2cnc(C(=O)NNC(=S)Nc3ccccc3)c2)n1,57.2% (active)
4,Nc1[nH]c(C(=O)c2ccc(Br)cc2)c(-c2ccc3c(c2)OCO3)c1C(=O)NCCc1c[nH]c2ccccc12,36.9% (active)
5,Oc1ccc(/C=N/Nc2ccc(C(F)(F)F)cn2)cc1O,34% (active)
6,NNc1nc2c(Cl)cccc2s1,24%
7,O=C(O)c1ccc(N/N=C/c2cn(-c3ccccc3)nc2-c2cccs2)cc1,57.4% (active)
8,O=C(O)c1cc([N+](=O)[O-])c(Nc2cccc3ccccc23)c([N+](=O)[O-])c1,39.9% (active)
9,COc1ccc2nc(Nc3nc4ccc(NC(C)=O)cc4s3)sc2c1,39.4% (active)
10,CC(C)(C)C(=O)OCc1nc(-c2ccc(O)c(O)c2)cs1,28.1%
11,CC(C)COC(=O)n1c(=O)oc2ccc(S(=O)(=O)N3CCCCC3)cc21,49.4% (active)
12,C/C(=N\NC(=O)c1ccc(C)cc1)C1C(=O)c2ccccc2C1=O,35.3% (active)
13,COc1cc(C(=O)Nn2c(O)c(C3=c4ccccc4=NC3=O)sc2=S)ccc1O,77.4% (active)
14,COc1ccc(Br)cc1/C=N/Nc1ccc(S(=O)(=O)Nc2ccccc2C(=O)O)cc1[N+](=O)[O-],20.7%
15,Cc1oc2cc(Br)c(O)c(Br)c2c1C(=O)c1ccccc1,53% (active)
